Compound activity as filed in PubChem.
Hits are enriched below; roughly 1.1% of the tested compounds scored in any of these assays.
MT1-MMP act inh – MT1-MMP (human) activation inhibition | actives 0.061% (n = 360,000) | HT1080 RFP-PRO-GFP cells, GFP/RFP ratio fluorescence, overnight; percent of plate control window, DMSO zero | GFP/RFP ratio change, % at 20 µM;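 active = GFP/RFP ratio change of at least 30% with cell ATP level not reduced by more than half and red fluorescence within 50% of control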
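Assay system – RFP-PRO-GFP reporter HT1080 cells · Compound dosing – single dose of 20 µM compound, 1% DMSO final · Incubation – overnight compound exposure at 37 °C · Measure – GFP/RFP fluorescence ratio · Benchmarks – DMSO wells and RFP-L50D-GFP cells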
core dimer inh – blocks dimerization of HCV core protein | TR-FRET GST/Flag-core106 dimerization, 1536-well | inhibition, % at 5 µM | actives 0.33% (n = 300,000) | AID 1899;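 active = inhibition above the mean of all tested compounds plus 3 SD, set per screening campaign, cut at about 45% in these data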
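Assay system: GST-tagged and Flag-tagged HCV core protein residues 1-106 / Times: compound-protein-antibody incubation 4 h at 22.5 °C / Signal: time-resolved FRET, ex 340 nm, em 617 and 671 nm / Evaluation: % inhibition based on acceptor/donor emission ratio / Benchmarks: wells lacking GST-core106 and wells with excess unlabelled core106 / Repeats: singlicate, one well per compound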
DAGLB inh – blocks human DAGLB lipase activity. Q8NCG7. HEK293T DAGLB membrane lysate, EnzChek fluorogenic substrate. inhibition, % at 5.17 µM. actives 0.059% (n = 340,000). AID 504411; in the data active = inhibition above about 34%
Vif imaging – blocks HIV Vif function. HEK293T cells, Vif self-association by quenched fluorescence, imaging, 24 h. inhibition, % at 7.49 µM. actives 0.35% (n = 340,000). AID 602346; in the data active = inhibition above about 50%, passing the limit was not always enough
NR2E3 ag-1 – agonists of human NR2E3 nuclear receptor | Q9Y5X4 | actives 0.35% (n = 360,000) | AID 602229 | CHO-S Gal4-NCOR/VP16-NR2E3 two-hybrid, luciferase | inhibition of corepressor binding, % at 3.98 µM;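 active = inhibition above the mean of all tested compounds plus 3 SD, cut at about 70% in these data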;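 note: higher means lower luciferase signal from less NR2E3 corepressor binding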
Target sequence (Q9Y5X4 whole entry, looked up, the tested form may be a part): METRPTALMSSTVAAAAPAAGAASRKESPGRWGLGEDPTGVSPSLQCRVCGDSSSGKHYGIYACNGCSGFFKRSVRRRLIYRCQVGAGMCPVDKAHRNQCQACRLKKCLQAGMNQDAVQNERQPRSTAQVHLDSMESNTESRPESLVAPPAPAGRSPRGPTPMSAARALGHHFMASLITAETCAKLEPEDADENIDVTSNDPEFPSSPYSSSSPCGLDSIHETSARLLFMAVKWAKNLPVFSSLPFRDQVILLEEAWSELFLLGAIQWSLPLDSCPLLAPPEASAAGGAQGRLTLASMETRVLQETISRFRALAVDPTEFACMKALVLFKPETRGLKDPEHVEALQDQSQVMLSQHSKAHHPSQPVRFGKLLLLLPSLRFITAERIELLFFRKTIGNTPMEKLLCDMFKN
NR2E3 ag-2 – agonists of human nuclear receptor NR2E3; GST-NR2E3/biotin-RetCOR TR-FRET, 1536-well; actives 0.12% (n = 320,000); Q9Y5X4; inhibition of corepressor binding, % at 4.78 µM;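 active = percent inhibition above the cutoff of mean plus 3 SD of all tested compounds, set per screening campaign, cut at about 20% in these data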
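Material – GST-tagged NR2E3 plus biotinylated RetCOR corepressor · Quantity – NR2E3 fusion 1.35 nM · Times – 5 h incubation at 4 °C · Medium – pH 7.5 Tris-based buffer · Technique – TR-FRET, Eu(K)-anti-GST donor, streptavidin-D2 acceptor, ex 340, em 617/671 nm · Benchmarks – high control biotin, low control 0.6% DMSO · Format – 1536-well plates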
NR2E3 ag conf – NR2E3 agonism confirmed in two-hybrid assay; actives 51% (n = 2,300); inhibition, % at 3.98 µM; CHO-S mammalian two-hybrid NR2E3-NCOR, luciferase luminescence; shares compounds with NR2E3 ag-1;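 active = average inhibition above a cutoff equal to the mean inhibition of all tested compounds plus one SD, cut at about 70% in these data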
VP16 counter – counter-screen for NR2E3 agonists: GAL4-VP16 reporter inhibitors | shares compounds with NR2E3 ag-1 | CHO-S GAL4-VP16 luciferase reporter, luminescence | inhibition, % at 3.98 µM | actives 29% (n = 2,300);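 active = mean inhibition above a cutoff equal to the average over all tested compounds plus one standard deviation, cut at about 70% in these data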;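 note: luciferase from a UAS reporter driven by GAL4-VP16 transactivation; higher means less reporter light so more repression of VP16 activity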
Numbers stand for hits; 0 = inactive; - = no result given.

SMILES | MT1-MMP act inh | core dimer inh | DAGLB inh | Vif imaging | NR2E3 ag-1 | NR2E3 ag-2 | NR2E3 ag conf | VP16 counter
COc1cccc(CN(C)C(=O)c2cccc(S(=O)(=O)N3CCN(c4ccc(F)cc4)CC3)c2)c1OC | 0 | 0 | 0 | 0 | 0 | 0 | 79.4 | 0
O=S(=O)(c1ccccc1)n1c(C(O)c2ccccn2)cc2ccccc21 (stereo unspecified) | 0 | 0 | 0 | 0 | 0 | 0 | - | -
Cc1ccc(S(=O)(=O)c2nc(-c3ccccc3Cl)oc2N(C)C)cc1 | 0 | 0 | 0 | 0 | 0 | 0 | - | -
CN(CCOc1ccc(Cl)cc1)C(=O)c1cccc(S(=O)(=O)N2CCN(c3ccccc3)CC2)c1 | 0 | - | 0 | 0 | 84.6 | - | 92.5 | 81.2
CCOC(=O)c1c2c3c(cccc3[nH]c1=O)C(=O)c1ccccc1-2 | 0 | 0 | 0 | 0 | 0 | 0 | - | -
COc1ccc(-c2nsc3c(N4CCCCC4C)ncnc23)cc1 (stereo unspecified) | 0 | 0 | 0 | 0 | 93.6 | 0 | 84.2 | 71.6
CSCC[C@H](NS(=O)(=O)c1ccc(C(C)=O)cc1)c1nnc2ccccn12 | 0 | 0 | 0 | 0 | 0 | 0 | - | -
O=C(Nc1ccc(Br)cc1)c1ccc(F)c(S(=O)(=O)NCc2cccs2)c1 | 0 | 0 | 0 | 0 | 82.6 | 0 | 96.7 | 82.3
COC(=O)c1ccc(COC(=O)CNC(=O)c2ccc(C)s2)cc1 | 0 | - | 0 | 0 | 0 | 0 | - | -
COc1ccc(-c2nsc3c(N4CCCCC4)ncnc23)cc1 | 0 | 0 | 0 | 0 | 0 | 0 | 0 | 0
COc1cccc(CN(C)C(=O)c2cccc(S(=O)(=O)N3CCN(Cc4ccccc4)CC3)c2)c1OC | 0 | - | 0 | - | 0 | - | 0 | 0
COc1ccc(-c2nc(CSCC(=O)NCCCN3CCCC3=O)c(C)o2)cc1 | 0 | 0 | 0 | 0 | 0 | 0 | - | -
O=C(COC(=O)/C=C/c1cccc(Br)c1)NC1CCCC1 | 0 | - | 0 | 0 | 0 | - | - | -
O=C(c1ccco1)N1CCN(S(=O)(=O)c2ccc(Oc3ccccc3)cc2)CC1 | 0 | 0 | 0 | - | 0 | 0 | 0 | 0
Cc1c(C(=O)Nc2ccccc2)c2ccc(C(F)(F)F)cc2n1O | 0 | 0 | - | 0 | 0 | 0 | - | -
CCCc1nnc(NC(=O)CS(=O)(=O)c2ccc(C)cc2)s1 | 0 | 0 | 0 | 0 | 0 | 0 | - | -
CC(C)CNC(=S)N1CCC(c2nc(-c3ccc(F)cc3)no2)CC1 | 0 | 0 | 0 | 0 | 0 | 0 | 88.4 | 0
COc1ccc(CNC(=O)C(c2ccc(C)o2)N(C(=O)c2csnn2)c2ccc(C(C)C)cc2)cc1 (stereo unspecified) | 0 | 0 | 0 | 0 | 0 | 0 | - | -
O=C(c1cccc(S(=O)(=O)N2CCN(c3ccc(F)cc3)CC2)c1)N1CCCCCCC1 | 0 | 0 | 0 | 0 | 0 | 0 | 0 | 0
CC(Nc1ncnc2ccccc12)c1ccccc1 (stereo unspecified) | 0 | 0 | 0 | 0 | 75.2 | 0 | 95.7 | 90.5
CCOC(=O)C(=O)N/N=C/c1ccc(F)cc1 | 0 | 0 | 0 | 0 | 0 | 0 | - | -
COc1ccc(OC)c(NC(=O)C2CCN(S(=O)(=O)c3ccc4c(c3)CC(C)N4C(C)=O)CC2)c1 (stereo unspecified) | 0 | 0 | 0 | 0 | 0 | 0 | - | -
O=c1ccn([C@@H]2O[C@H](CNCC3=Cc4cc(O)ccc4OC3)[C@@H](O)[C@H]2O)c(=O)[nH]1 | 0 | - | 0 | 0 | 0 | - | - | -
CC(C)Cn1c(N)c(C(=O)COC(=O)CC23CC4CC(CC(C4)C2)C3)c(=O)n(C)c1=O | 0 | 0 | 0 | 0 | 93.6 | 0 | 93.4 | 76.4
CC(C)CCNC(=O)CN(C(=O)CCC(=O)Nc1nccs1)C1CCCCC1 | 0 | 0 | 0 | 0 | 0 | 0 | - | -
CC(C)NC(=S)N/N=C/c1cc(Br)ccc1O | 0 | 0 | 0 | 0 | 72.5 | 0 | 0 | 0
O=S(=O)(C/C(=C/CO)S(=O)(=O)c1ccccc1)c1ccccc1 | 0 | 0 | 0 | 62.4 | 0 | 0 | 0 | 0
Cn1c(=S)c2[nH]c(SCC3CCCO3)nc2n(C)c1=O (stereo unspecified) | 0 | - | 0 | 0 | 0 | - | 0 | 0
